Measured values taken from ChEMBL document CHEMBL4837210 (Eur J Med Chem, 2021).

Columns and labels:
Assay type in all cases: functional
Bacillus subtilis = assay: Antibacterial activity against penicillin-susceptible Bacillus subtilis ATCC 9372 assessed as bacterial growth inhibition incubated for 24 hrs by CLSI protocol based broth microdilution method
Streptococcus pyogenes [1] = assay: Antibacterial activity against erythromycin-resistant Streptococcus pyogenes 2 assessed as bacterial growth inhibition incubated for 24 hrs by CLSI protocol based broth microdilution method
[2] = system: Staphylococcus epidermidis; assay: Antibacterial activity against penicillin-resistant Staphylococcus epidermidis assessed as inhibition of bacterial growth measured by broth microdilution method; details: time 24 hrs
Pseudomonas aeruginosa = assay: Antibacterial activity against penicillin-susceptible Pseudomonas aeruginosa ATCC27853 assessed as bacterial growth inhibition incubated for 24 hrs by CLSI protocol based broth microdilution method
Streptococcus pyogenes [3] = assay: Antibacterial activity against erythromycin-susceptible Streptococcus pyogenes clinical isolate 1 assessed as bacterial growth inhibition incubated for 24 hrs by CLSI protocol based broth microdilution method
Staphylococcus aureus [4] = assay: Antibacterial activity against Staphylococcus aureus assessed as inhibition of bacterial growth measured by broth microdilution method; details: time 24 hrs
Procedure, shortened: (§1)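 Broth microdilution in Mueller Hinton broth. A 0.5 McFarland suspension was diluted tenfold, giving an inoculum of 1.5 × 10⁷ cfu/mL. This was added to 2-fold serial compound dilutions from […]. Plates were incubated aerobically at 37 °C for 24 h. MIC was the lowest concentration with no visible turbidity.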

Staphylococcus aureus [5] = assay: Antibacterial activity against penicillin-resistant Staphylococcus aureus assessed as inhibition of bacterial growth measured by broth microdilution method; details: time 24 hrs
Procedure, shortened: (§2)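 Broth microdilution MIC. A 0.5 McFarland suspension was diluted 10-fold and added at 1.5 × 10⁷ cfu/mL to 2-fold dilutions (0.125–64) in Mueller Hinton broth. Incubated aerobically 24 h at 37 °C. MIC was the lowest concentration with no visible turbidity.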

Escherichia coli = assay: Antibacterial activity against penicillin-susceptible Escherichia coli ATCC 25922 assessed as inhibition of bacterial growth measured by broth microdilution method; details: time 24 hrs; procedure, shortened: as §1
Staphylococcus aureus [6] = assay: Antibacterial activity against methicillin-resistant Staphylococcus aureus ATCC 43300 assessed as inhibition of bacterial growth by broth microdilution method; details: time 24 hrs; procedure, shortened: as §2
Bacillus pumilus = assay: Antibacterial activity against penicillin-susceptible Bacillus pumilus CMCC 63202 assessed as bacterial growth inhibition by broth dilution method; details: time 24 hrs; procedure, shortened: as §1
Staphylococcus aureus [7] = assay: Antibacterial activity against erythromycin-susceptible Staphylococcus aureus ATCC 25923 assessed as bacterial growth inhibition incubated for 24 hrs by CLSI protocol based broth microdilution method

Structure (SMILES) | MIC (Bacillus subtilis) [µg/mL] | MIC (Streptococcus pyogenes [1]) [µg/mL] | MIC [2] [µg/mL] | MIC (Pseudomonas aeruginosa) [µg/mL] | MIC (Streptococcus pyogenes [3]) [µg/mL] | MIC (Staphylococcus aureus [4]) [µg/mL] | MIC (Staphylococcus aureus [5]) [µg/mL] | MIC (Escherichia coli) [µg/mL] | MIC (Staphylococcus aureus [6]) [µg/mL] | MIC (Bacillus pumilus) [µg/mL] | MIC (Staphylococcus aureus [7]) [µg/mL]
CCCCc1ccc(C#Cc2c3ccccc3[n+](C)c3ccccc23)cc1.[I-] | 4 | 8 | 8 | > 64 | 8 | 4 | 8 | > 64 | 4 | 2 | 4
Cc1cccc(-c2c3ccccc3[n+](C)c3ccccc23)c1.[I-] | 8 | 16 | > 64 | > 64 | 4 | 4 | > 64 | > 64 | 64 | 16 | 1
C[n+]1c2ccccc2c(/C=C/c2ccccc2)c2ccccc21.[I-] | 1 | 0.5 | 8 | > 64 | 0.25 | 2 | 8 | > 64 | 4 | 2 | 0.5
COc1ccccc1/C=C/c1c2ccccc2[n+](C)c2ccccc12.[I-] | 1 | 0.5 | 8 | > 64 | 0.25 | 1 | 16 | > 64 | 4 | 2 | 0.25
CCCOc1ccc(C#Cc2c3ccccc3[n+](C)c3ccccc23)cc1.[I-] | 4 | 16 | 8 | > 64 | 16 | 4 | 16 | > 64 | 4 | 4 | 4
CCCCCCNc1c2ccccc2[n+](C)c2ccccc12.[Cl-] | 64 | 32 | 64 | > 64 | 32 | 64 | 64 | > 64 | 64 | 64 | 64
COc1ccccc1C#Cc1c2ccccc2[n+](C)c2ccccc12.[I-] | 8 | 16 | 16 | > 64 | 16 | 4 | 16 | > 64 | 8 | 2 | 8
C[n+]1c2ccccc2c(-c2cccc(F)c2)c2ccccc21.[I-] | 16 | 16 | > 64 | > 64 | 4 | 16 | > 64 | > 64 | > 64 | 32 | 8
C[n+]1c2ccccc2c(/C=C/c2ccc(Br)cc2)c2ccccc21.[I-] | 1 | 0.5 | 2 | > 64 | 0.25 | 1 | 4 | 64 | 2 | 1 | 0.5
COc1ccc(-c2c3ccccc3[n+](C)c3ccccc23)cc1.[I-] | 8 | 16 | > 64 | > 64 | 8 | 8 | > 64 | > 64 | > 64 | 16 | 4
COc1ccc(C#Cc2c3ccccc3[n+](C)c3ccccc23)cc1.[I-] | 4 | 16 | 16 | > 64 | 16 | 4 | 16 | > 64 | 8 | 4 | 4
CCCCCCCCNc1c2ccccc2[n+](C)c2ccccc12.[Cl-] | 16 | 16 | 16 | > 64 | 16 | 8 | 4 | > 64 | 16 | 16 | 8
